# Published values from different studies.
# Lines come from different studies, so protocols differ.
# RPS6KA4: Ribosomal protein S6 kinase alpha-4 (RPS6KA4, Homo sapiens, UniProt O75676)
# RPS6KA4 C-terminal kinase domain: Ribosomal protein S6 kinase alpha-4, C-terminal kinase domain (RPS6KA4, Homo sapiens, UniProt O75676)
Compound,target,observed,action,technique,concentration,measurement,value
CC(C)(C)c1cc(C=C(C#N)C#N)cc(Br)c1O,RPS6KA4,enzyme activity,inhibitor,,0.5 µM,remaining activity,90.9%
Cn1cncc1[C@](O)(COc1ccc(C#N)cc1-c1ccc(OC(F)(F)F)cc1)c1ccc(C#N)cc1,RPS6KA4 C-terminal kinase domain,cell-free assay,,competition with immobilised ligand,1 µM,remaining binding,76%
Cn1cc(-c2cc(F)cc(N3CCn4c(cc5c4CCCC5)C3=O)c2CO)cc(Nc2ccc(N3CCN(C4COC4)CC3)cn2)c1=O,RPS6KA4,enzyme activity,inhibitor,,0.1 µM,inhibition,15%
Nc1ncc(-c2nc(N3CCOCC3)nc(N3CCOCC3)n2)c(C(F)F)n1,RPS6KA4 C-terminal kinase domain,binding,,competition with immobilised ligand,10 µM,remaining binding,63%
O=c1[nH]c2ccccc2n1C1CCN(Cc2ccc(-c3[nH]c4cc5ncnc5cc4nc3-c3ccccc3)cc2)CC1,RPS6KA4,cell-free assay,,,0.5 µM,remaining signal,98.8%
N#CC1(c2ccccn2)CCN(Cc2cc(C(=O)O)c(=O)n3ccccc23)CC1,RPS6KA4 C-terminal kinase domain,cell-free assay,,competition with immobilised ligand,1 µM,remaining binding,65%
Cn1cc(-c2cccc(N3CCc4c(sc5c4CC(C)(C)C5)C3=O)c2CO)cc(Nc2ccncn2)c1=O,RPS6KA4,enzyme activity,inhibitor,,1 µM,inhibition,3%
Cc1nn(C)cc1-c1nc2c(N3CCN(Cc4ccc(Cl)cc4)CC3)c(Cl)cnc2[nH]1,"Ribosomal protein S6 kinase alpha-4, N-terminal kinase domain (RPS6KA4, Homo sapiens, UniProt O75676)",binding,,competition with immobilised ligand,1 µM,remaining binding,62%
